According to ChEMBL document CHEMBL1139904, “2-hydroxy-N-arylbenzenesulfonamides as ATP-citrate lyase inhibitors” (Bioorg Med Chem Lett, 2007):

Experiments:
[1] = molecular target: T1, ATP-citrate synthase (Homo sapiens, UniProt P53396); assay: Inhibition of human recombinant ATP-citrate lyase
T1 sequence (P53396 whole entry): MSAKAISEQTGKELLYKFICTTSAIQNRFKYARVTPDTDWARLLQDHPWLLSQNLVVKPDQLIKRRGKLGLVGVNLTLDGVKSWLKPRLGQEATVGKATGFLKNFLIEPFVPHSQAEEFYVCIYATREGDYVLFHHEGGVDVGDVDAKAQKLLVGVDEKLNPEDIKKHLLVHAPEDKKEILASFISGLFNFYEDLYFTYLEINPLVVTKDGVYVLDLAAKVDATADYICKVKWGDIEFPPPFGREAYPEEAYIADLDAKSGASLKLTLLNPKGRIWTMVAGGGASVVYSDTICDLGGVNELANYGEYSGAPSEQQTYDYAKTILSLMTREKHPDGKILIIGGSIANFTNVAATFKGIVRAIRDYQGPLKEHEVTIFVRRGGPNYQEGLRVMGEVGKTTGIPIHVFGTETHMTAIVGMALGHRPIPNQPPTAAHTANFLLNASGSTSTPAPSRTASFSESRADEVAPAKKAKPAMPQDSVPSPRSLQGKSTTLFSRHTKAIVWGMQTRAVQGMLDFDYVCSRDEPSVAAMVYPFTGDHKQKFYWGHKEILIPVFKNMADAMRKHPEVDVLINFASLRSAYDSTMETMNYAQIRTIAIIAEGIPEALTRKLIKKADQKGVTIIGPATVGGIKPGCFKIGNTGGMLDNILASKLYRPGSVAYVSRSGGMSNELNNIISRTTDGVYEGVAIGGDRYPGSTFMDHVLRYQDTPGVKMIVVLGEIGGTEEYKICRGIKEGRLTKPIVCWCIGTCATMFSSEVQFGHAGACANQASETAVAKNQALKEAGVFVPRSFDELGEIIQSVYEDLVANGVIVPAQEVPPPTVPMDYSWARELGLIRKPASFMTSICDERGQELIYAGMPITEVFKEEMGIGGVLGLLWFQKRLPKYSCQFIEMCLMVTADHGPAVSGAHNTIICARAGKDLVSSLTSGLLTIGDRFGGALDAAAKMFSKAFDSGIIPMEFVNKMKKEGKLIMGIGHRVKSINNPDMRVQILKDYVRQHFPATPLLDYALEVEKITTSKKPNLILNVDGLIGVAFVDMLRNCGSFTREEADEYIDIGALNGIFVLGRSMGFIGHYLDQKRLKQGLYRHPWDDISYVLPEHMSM
Summary of the method: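 Recombinant human ACL enzyme assay; values are at least two separate measurements.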

[2] = system: Mus musculus; assay: Reduction of cholesterol level in high-fat diet C57BL/6 mouse at 10 mg/kg; format: functional; set-up: scale not given: the % may be the effect or the level left
Summary of the method: (§1)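 Eight-week-old C57BL/6 mice (~30 g), five per group. High-fat diet (30% coconut oil, 45% sucrose) admixed with compound to give 10 or 100 mg/kg/day, versus high-fat and normal-chow controls, for 34 days. Food intake and body weight tracked; plasma lipids and fasting glucose assessed weekly. Lipid/glucose changes expressed as % reduction versus high-fat controls at day 29.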

[3] = system: Mus musculus; assay: Reduction of body weight gain in high-fat diet C57BL/6 mouse at 100 mg/kg after 29 days; format: functional; set-up: scale not given: the % may be the effect or the level left; summary of the method: as §1
[4] = system: Mus musculus; assay: Reduction of cholesterol level in high-fat diet C57BL/6 mouse at 100 mg/kg; format: functional; set-up: scale not given: the % may be the effect or the level left; summary of the method: as §1
[5] = system: Mus musculus; assay: Increase in food consumption in high-fat diet C57BL/6 mouse at 10 mg/kg; format: functional; summary of the method: as §1
[6] = system: Mus musculus; assay: Increase in food consumption in normal fat diet C57BL/6 mouse at 10 mg/kg; format: functional
[7] = Oral bioavailability in mouse at 10 mg/kg; format: ADME, organism-based; settings: in vivo
Summary of the method: (§2)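 Mice dosed at 10 mg/kg both iv and po; vehicle 10% ethanol, 45% water, 45% PEG-400. Standard PK parameters derived: oral bioavailability, half-life, Cmax (po), Tmax (po), total body clearance.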

[8] = system: Mus musculus; assay: Reduction of body weight gain in high-fat diet C57BL/6 mouse at 10 mg/kg after 29 days; format: functional; set-up: scale not given: the % may be the effect or the level left; summary of the method: as §1
[9] = Cmax in mouse at 10 mg/kg, po; format: ADME, organism-based; set-up: dose 10 mg/kg, route oral; settings: in vivo; summary of the method: as §2
[10] = system: Mus musculus; assay: Reduction of fasting plasma glucose level in C57BL/6 mouse at 100 mg/kg; format: functional; set-up: scale not given: the % may be the effect or the level left; summary of the method: as §1
[11] = molecular target: Acetyl-CoA carboxylase 1 (Homo sapiens, UniProt Q13085); assay: Inhibition of human ACC1
[12] = system: Mus musculus; assay: Reduction of fat in high-fat diet C57BL/6 mouse at 10 mg/kg after 34 days; set-up: scale not given: the % may be the effect or the level left
[13] = Tmax in mouse at 10 mg/kg, po; settings: in vivo
[14] = system: HepG2; assay: Cytotoxicity against HepG2 cells upto 50 uM by Alamar blue assay; settings: Homo sapiens
[15] = system: Mus musculus; assay: Reduction of fat in high-fat diet C57BL/6 mouse at 100 mg/kg after 34 days; set-up: scale not given: the % may be the effect or the level left
[16] = Half life in mouse at 10 mg/kg, iv and po; format: ADME, organism-based; set-up: dose 10 mg/kg, route oral; settings: in vivo; summary of the method: as §2
[17] = system: Mus musculus; assay: Reduction of triglycerides in high-fat diet C57BL/6 mouse at 100 mg/kg; format: functional; set-up: scale not given: the % may be the effect or the level left; summary of the method: as §1
[18] = molecular target: Acetyl-CoA carboxylase 2 (Homo sapiens, UniProt O00763); assay: Inhibition of human ACC2
Sequence of Acetyl-CoA carboxylase 2 (O00763 whole entry): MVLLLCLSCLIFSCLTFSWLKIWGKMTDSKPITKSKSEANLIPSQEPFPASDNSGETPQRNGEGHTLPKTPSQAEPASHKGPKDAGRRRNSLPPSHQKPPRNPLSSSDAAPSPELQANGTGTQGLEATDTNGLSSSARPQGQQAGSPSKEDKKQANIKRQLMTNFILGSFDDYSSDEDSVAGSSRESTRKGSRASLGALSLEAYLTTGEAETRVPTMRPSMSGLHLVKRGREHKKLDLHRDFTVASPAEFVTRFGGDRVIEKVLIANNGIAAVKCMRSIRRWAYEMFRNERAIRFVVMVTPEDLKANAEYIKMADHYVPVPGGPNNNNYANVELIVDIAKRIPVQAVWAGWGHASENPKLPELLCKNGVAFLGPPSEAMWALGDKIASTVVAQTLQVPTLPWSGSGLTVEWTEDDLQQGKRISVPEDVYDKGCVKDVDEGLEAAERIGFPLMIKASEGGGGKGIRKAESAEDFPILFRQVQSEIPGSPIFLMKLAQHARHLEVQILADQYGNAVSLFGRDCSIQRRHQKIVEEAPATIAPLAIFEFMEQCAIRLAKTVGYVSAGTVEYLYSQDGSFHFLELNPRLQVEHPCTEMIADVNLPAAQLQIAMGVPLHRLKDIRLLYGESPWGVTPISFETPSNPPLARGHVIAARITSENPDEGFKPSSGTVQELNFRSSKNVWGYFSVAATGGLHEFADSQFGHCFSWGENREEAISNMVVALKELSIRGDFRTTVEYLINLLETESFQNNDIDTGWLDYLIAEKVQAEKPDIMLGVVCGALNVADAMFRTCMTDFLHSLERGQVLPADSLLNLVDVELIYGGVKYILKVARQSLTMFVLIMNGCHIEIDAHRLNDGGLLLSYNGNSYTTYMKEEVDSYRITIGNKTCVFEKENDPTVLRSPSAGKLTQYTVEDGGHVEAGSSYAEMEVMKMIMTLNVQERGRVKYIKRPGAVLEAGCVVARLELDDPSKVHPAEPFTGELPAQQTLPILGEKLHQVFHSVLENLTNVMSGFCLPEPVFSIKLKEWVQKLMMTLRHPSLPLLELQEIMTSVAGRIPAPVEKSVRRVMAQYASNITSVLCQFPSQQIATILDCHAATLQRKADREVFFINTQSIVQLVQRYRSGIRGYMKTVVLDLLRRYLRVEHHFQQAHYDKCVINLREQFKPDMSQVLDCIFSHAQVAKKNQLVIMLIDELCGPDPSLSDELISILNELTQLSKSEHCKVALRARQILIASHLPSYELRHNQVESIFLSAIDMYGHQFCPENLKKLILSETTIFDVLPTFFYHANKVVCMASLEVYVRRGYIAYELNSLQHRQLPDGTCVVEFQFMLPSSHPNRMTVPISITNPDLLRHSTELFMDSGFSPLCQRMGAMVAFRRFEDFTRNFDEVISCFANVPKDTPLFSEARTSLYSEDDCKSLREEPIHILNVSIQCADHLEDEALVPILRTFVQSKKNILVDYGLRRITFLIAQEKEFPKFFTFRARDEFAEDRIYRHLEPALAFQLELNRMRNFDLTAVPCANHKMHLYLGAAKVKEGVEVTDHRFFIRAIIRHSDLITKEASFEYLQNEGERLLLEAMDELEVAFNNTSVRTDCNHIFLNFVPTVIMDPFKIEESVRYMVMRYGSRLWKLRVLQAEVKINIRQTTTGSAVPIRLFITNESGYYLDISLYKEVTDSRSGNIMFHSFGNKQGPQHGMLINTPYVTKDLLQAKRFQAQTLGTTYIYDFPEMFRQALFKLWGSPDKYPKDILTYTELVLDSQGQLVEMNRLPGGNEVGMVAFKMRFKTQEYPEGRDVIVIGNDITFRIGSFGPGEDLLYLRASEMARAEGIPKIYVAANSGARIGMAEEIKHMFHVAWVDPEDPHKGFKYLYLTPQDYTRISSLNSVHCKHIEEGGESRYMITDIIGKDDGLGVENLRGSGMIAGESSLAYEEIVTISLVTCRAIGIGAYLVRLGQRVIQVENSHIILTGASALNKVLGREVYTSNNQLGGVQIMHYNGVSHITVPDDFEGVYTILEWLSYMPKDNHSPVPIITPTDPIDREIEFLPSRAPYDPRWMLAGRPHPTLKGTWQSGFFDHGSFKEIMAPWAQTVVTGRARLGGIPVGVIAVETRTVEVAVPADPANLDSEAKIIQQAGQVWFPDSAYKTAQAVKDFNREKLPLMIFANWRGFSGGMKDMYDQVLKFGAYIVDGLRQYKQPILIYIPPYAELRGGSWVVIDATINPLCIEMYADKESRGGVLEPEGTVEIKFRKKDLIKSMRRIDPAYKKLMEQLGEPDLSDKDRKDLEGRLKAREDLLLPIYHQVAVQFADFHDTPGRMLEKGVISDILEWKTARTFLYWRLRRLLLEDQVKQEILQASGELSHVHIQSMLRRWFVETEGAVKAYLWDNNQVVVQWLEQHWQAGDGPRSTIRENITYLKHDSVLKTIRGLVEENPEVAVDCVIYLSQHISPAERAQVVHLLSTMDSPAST

[19] = system: Mus musculus; assay: Reduction of fasting plasma glucose level in C57BL/6 mouse at 10 mg/kg; format: functional; set-up: scale not given: the % may be the effect or the level left; summary of the method: as §1
[20] = system: Mus musculus; assay: Reduction of triglycerides in high-fat diet C57BL/6 mouse at 10 mg/kg; format: functional; set-up: scale not given: the % may be the effect or the level left; summary of the method: as §1
[21] = system: HepG2; assay: Inhibition of total lipid synthesis HepG2 cells assessed as incorporation of [14C]total lipids after 6 hrs; format: functional, cell-based; settings: Homo sapiens, HepG2, 6 h
Summary of the method: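 HepG2 cells incubated 6 h after compound addition, with [14C]-alanine present for the final 4 h; label incorporation into total lipid measured.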

## O=S(=O)(Nc1c(-c2ccccc2)cc(-c2ccccc2)cc1-c1ccccc1)c1cc(Cl)cc(Cl)c1O
[1]
  IC50: 0.19 µM

## O=S(=O)(Nc1cccc(Oc2ccccc2)c1)c1cc(Cl)cc(Cl)c1O
[1]
  IC50: 8.1 µM

## O=S(=O)(Nc1cc(F)cc(F)c1)c1cc(Cl)cc(Cl)c1O
[1]
  IC50: 7.6 µM

## CC(C)(C)c1ccc(C(C)(C)C)c(NS(=O)(=O)c2cc(Cl)cc(Cl)c2O)c1
[1]
  IC50: 5.6 µM

## O=C(O)C[C@@](O)(C[C@H](O)CCCCCCc1ccc(Cl)cc1Cl)C(=O)O
[1]
  IC50: 2.1 µM

## CC(=O)N(C)c1ccc(NS(=O)(=O)c2cc(Cl)cc(Cl)c2O)cc1
[1]
  IC50: 10.9 µM

## O=S(=O)(Nc1cc(Cl)cc(Cl)c1)c1cc(Cl)cc(Cl)c1O
[1]
  IC50: 2.3 µM

## CCCCCCc1ccc(NS(=O)(=O)c2cc(Cl)cc(Cl)c2O)cc1
[1]
  IC50: 6.9 µM

## O=C(OC/C=C\c1ccccc1)c1ccccc1NS(=O)(=O)c1cc(Cl)cc(Cl)c1O
[1]
  IC50: 0.34 µM

## CC(C)(C)c1cc(NS(=O)(=O)c2cc(Cl)cc(Cl)c2O)cc(C(C)(C)C)c1
[1]
  IC50: 1.1 µM

## COc1ccc(-c2ccccc2)cc1NS(=O)(=O)c1cc(Cl)cc(Cl)c1O
[1]
  IC50: 0.13 µM
[2]
  Activity: -9%
[3]
  Activity: 3%
[4]
  Activity: -19%
[5]
  Activity: 3.2 g/day
[6]
  Activity: 4 g/day
[7]
  bioavailability: 55%
[8]
  Activity: 7.2%
[9]
  Cmax: 13 µM
[10]
  Activity: -32%
[11]
  IC50: 6 µM
[12]
  Activity: 12.9%
[13]
  Tmax: 0.5 h
[14]
  Activity: Not toxic
[15]
  Activity: 7.3%
[16]
  half-life: 2.1 h
[17]
  Activity: -26%
[18]
  IC50: 12 µM
[19]
  Activity: -48%
[20]
  Activity: -26%
[21]
  IC50: 8 µM

## CC1CCC(C(C)C)C(OC(=O)c2ccccc2NS(=O)(=O)c2cc(Cl)cc(Cl)c2O)C1 (stereo not drawn)
[1]
  IC50: 0.37 µM

## O=C(O)C[C@@](O)(C(=O)O)[C@H](O)C(=O)O
[1]
  IC50: 0.15 µM
